According to ChEMBL document CHEMBL1135125, “Cytotoxic alpha-bromoacrylic derivatives of low molecular weight” (Bioorg Med Chem Lett, 2002):

Columns and labels:
L1210 = assay: In vitro cytotoxicity against L1210 murine leukemia cells after 48 hr of continuous exposure; type: functional, cell-based; conditions: Mus musculus, L1210, 48 h
Procedure, shortened: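 L1210 murine leukaemia cells (from NCI) under continuous drug exposure for 48 h; IC50 taken from dose–response curves, mean±SE of at least two experiments.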

Caco-2 = assay: Caco-2 cell permeability coefficient was determined after 120 min of incubation; type: functional, cell-based; conditions: Homo sapiens
Procedure, shortened: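 Caco-2 cells grown 21 days on permeable polycarbonate transwell filters; apparent permeability coefficient measured after 120 min incubation per a published method; total compound recovery calculated at end of experiment.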

Mus musculus [1] = assay: Median survival time of mice injected with L1210 cells intravenously versus untreated mice at an optimal (non toxic) dose of 50 mg/kg; type: functional; conditions: route intravenous
Mus musculus [2] = assay: Median survival time of mice injected with L1210 cells intravenously versus untreated mice at an optimal (non toxic) dose of 12.5 mg/kg; type: functional; conditions: route intravenous
Mus musculus [3] = assay: Median survival time of mice injected with L1210 cells intravenously versus untreated mice at an optimal (non toxic) dose of 25 mg/kg; type: functional; conditions: route intravenous
Mus musculus [4] = assay: Median survival time of mice injected with L1210 cells intravenously versus untreated mice at an optimal (non toxic) dose of 100 mg/kg; type: functional; conditions: route intravenous
Mus musculus [5] = assay: Median survival time of mice injected with L1210 cells intraperitoneally versus untreated mice at an optimal (non toxic) dose of 12.5 mg/kg; type: functional; conditions: route intraperitoneal

Structure (SMILES)	IC50 (L1210) [nM]	Papp (Caco-2) [×10⁻⁶ cm/s]	further results
C=C(Br)C(=O)Nc1cc(C(=O)Nc2cc(C(=O)NCCC(=N)N)n(C)c2)n(C)c1	1300	5.58	
C=C(Br)C(=O)Nc1cc(C(=O)Nc2cc(C(=O)Nc3cc(C(=O)Nc4cc(C(=O)NCCN=C(N)N)n(C)c4)n(C)c3)n(C)c2)n(C)c1	1.8		
C=C(Br)C(=O)Nc1ccc(F)cc1	58.6		T/C (Mus musculus [1]): 100%
C=C(Br)C(=O)Nc1ccccc1	36.8		T/C (Mus musculus [2]): 117%
C=C(Br)C(=O)Nc1ccc(N(C)C)cc1.Cl	54		T/C (Mus musculus [3]): 100%
C=CC(=O)Nc1cc(C(=O)Nc2cc(C(=O)Nc3cc(C(=O)Nc4cc(C(=O)NCCC(=N)N)n(C)c4)n(C)c3)n(C)c2)n(C)c1	2000		
C=C(Br)C(=O)Nc1cc(C(=O)NCCC#N)n(C)c1	51.9		T/C (Mus musculus [4]): 100%
C=C(Br)C(=O)Nc1cc(C(=O)Nc2cc(C(=O)NCCN=C(N)N)n(C)c2)n(C)c1	> 500		
C=C(Br)C(=O)Nc1cc(C(=O)Nc2cc(C(=O)Nc3cc(C(=O)NCCN=C(N)N)n(C)c3)n(C)c2)n(C)c1	27		
C=C(Br)C(=O)Nc1cc(C(=O)Nc2cc(C(=O)Nc3cc(C(=O)Nc4cc(C(=O)NCCC(=N)N)n(C)c4)n(C)c3)n(C)c2)n(C)c1		38.2	
C=C(Br)C(=O)Nc1cc(C(=O)NCCC(=N)N)n(C)c1	> 2500	0.69	
C=C(Br)C(=O)Nc1ccc(C(=N)N)cc1	> 5000	3.9	
C=C(F)C(=O)Nc1cc(C(=O)Nc2cc(C(=O)Nc3cc(C(=O)Nc4cc(C(=O)NCCC(=N)N)n(C)c4)n(C)c3)n(C)c2)n(C)c1	> 800		
C=C(F)C(=O)Nc1cc(C(=O)Nc2ccccc2)n(C)c1	> 5000	39.6	
C=C(Br)C(=O)Nc1cc(C(=O)Nc2ccccc2)n(C)c1	43	1.2	T/C (Mus musculus [3]): 100%
C=C(Br)C(=O)Nc1cc(C(=O)Nc2cc(C(=O)Nc3cc(C(=O)NCCC(=N)N)n(C)c3)n(C)c2)n(C)c1.Cl		15.2	T/C (Mus musculus [5]): 175%
